ERp5 inh: blocks human ERp5 reductase activity on insulin; inhibition, % at 9.99 µM; ERp5 insulin aggregation, absorbance 650 nm, 90 min; AID 651711; Q15084; 350,000 tested, 0.05% active;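 active = mean replicate inhibition above about 25%, with every replicate also reaching it, limit read from the data, passing the limit was not always enough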
Target sequence (Q15084 whole entry, looked up): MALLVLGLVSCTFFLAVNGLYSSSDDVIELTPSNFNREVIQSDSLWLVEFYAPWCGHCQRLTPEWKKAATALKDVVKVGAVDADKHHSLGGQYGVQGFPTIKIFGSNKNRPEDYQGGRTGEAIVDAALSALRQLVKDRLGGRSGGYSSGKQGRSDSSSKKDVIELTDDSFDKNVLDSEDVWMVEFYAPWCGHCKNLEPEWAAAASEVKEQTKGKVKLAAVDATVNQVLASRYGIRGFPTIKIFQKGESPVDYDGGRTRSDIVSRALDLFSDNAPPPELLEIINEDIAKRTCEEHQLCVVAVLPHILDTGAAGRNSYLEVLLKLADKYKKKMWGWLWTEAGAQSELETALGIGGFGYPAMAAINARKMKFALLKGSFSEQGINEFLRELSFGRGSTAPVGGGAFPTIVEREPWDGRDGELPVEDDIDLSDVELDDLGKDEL
VIM-2 inhibitor: inhibitors of Pseudomonas aeruginosa VIM-2 metallo-beta-lactamase; purified VIM-2, nitrocefin hydrolysis, epi-absorbance fluorescence; inhibition, % at 5.6 µM; 290,000 tested, 0.89% active;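 active = inhibition above the mean of all tested compounds plus 3 SD, cutoff set per screening run, cut at about 7.5% in these data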;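 also: red hydrolysis product quenches plate fluorescence so inhibitors raise well fluorescence; 0% = enzyme with DMSO and 100% = DMSO without enzyme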
IMP-1 inh-1: inhibitors of Pseudomonas aeruginosa IMP-1 metallo-beta-lactamase; purified IMP-1, nitrocefin hydrolysis, epi-absorbance fluorescence; 290,000 tested, 0.45% active; inhibition, % at 5.6 µM; AID 1556;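 active = inhibition above the mean plus 3 SD of all compounds in the same screening run, cut at about 4.5% in these data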;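 also: 0% = IMP-1 with DMSO and 100% = DMSO wells lacking enzyme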
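system = purified recombinant IMP-1 beta-lactamase | amount = 0.2 nM IMP-1, as dispensed | medium = HEPES buffer pH 7.1 with ZnSO4 and Brij 35 | times = 25 °C, 15 min preincubation, 25 min reaction | detection = plate fluorescence quenching by hydrolysis product, ex 480/em 530 nm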
PDI inh: blocks human protein disulfide isomerase activity. P07237. PDI insulin aggregation turbidity, A650, 90 min. inhibition, % at 10 µM. 350,000 tested, 0.052% active. AID 588391;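 active = mean inhibition across replicates of 30% or more, whatever share of single replicates reach that level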
PglD inh: blocks C. jejuni PglD acetyltransferase activity; purified PglD enzyme, DTNB colorimetric CoA detection; inhibition, % at 12.5 µM; AID 602405; 360,000 tested, 0.098% active; in the data active = inhibition above about 16%, passing the limit was not always enough
PvdQ inh: blocks Pseudomonas aeruginosa PvdQ acylase activity; 340,000 tested, 0.063% active; inhibition, % at 10 µM; purified PvdQ acylase, fluorescence plate reader; in the data active = inhibition above about 30%, passing the limit was not always enough;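 also: 0% = vehicle neutral wells and 100% = reference inhibitor wells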
IMP-1 inh-2: blocks IMP-1 metallo-beta-lactamase in VIM-2 selectivity screen; shares compounds with VIM-2 inhibitor; purified IMP-1, nitrocefin hydrolysis, epi-absorbance fluorescence; inhibition, % at 5.6 µM; 1,300 tested, under 10 active; call rule not given here;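 also: 0% = enzyme with vehicle and 100% = vehicle without enzyme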
VIM-2 FRET inh: counter-screen for VIM-2 inhibitors: epi-absorbance artifacts via FRET; inhibition, % at 5.6 µM; purified VIM-2, CCF2 FRET substrate hydrolysis; 1,300 tested, 23% active; shares compounds with VIM-2 inhibitor;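 active = inhibition above the mean of all tested compounds plus 3 SD, cut at about 19% in these data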;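 also: 0% = VIM-2 plus DMSO and 100% = no enzyme wells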
TEM-1 counter: selectivity counter-screen for VIM-2 inhibitors: E. coli TEM-1 inhibitors. shares compounds with VIM-2 inhibitor. inhibition, % at 5.6 µM. Purified TEM-1, nitrocefin hydrolysis, epi-absorbance fluorescence. AID 1866. 1,300 tested, 3% active;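 active = inhibition above that campaign's mean inhibition plus 3 SD, cut at about 0.46% in these data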;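 also: 0% = TEM-1 with DMSO and 100% = TEM-1 with 100 µM potassium clavulanate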
Target sequence (P62593 whole entry, looked up): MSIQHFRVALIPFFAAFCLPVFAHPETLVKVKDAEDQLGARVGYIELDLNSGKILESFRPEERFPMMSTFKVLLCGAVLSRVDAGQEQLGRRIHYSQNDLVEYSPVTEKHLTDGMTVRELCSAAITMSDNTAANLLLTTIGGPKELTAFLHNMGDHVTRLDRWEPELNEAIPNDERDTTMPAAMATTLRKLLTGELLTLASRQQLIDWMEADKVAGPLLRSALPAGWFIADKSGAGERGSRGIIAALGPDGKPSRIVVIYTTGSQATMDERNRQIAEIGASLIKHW
VIM-2 inh conf: confirmation of P. aeruginosa VIM-2 metallo-beta-lactamase inhibitors. 1,300 tested, 96% active. purified VIM-2, nitrocefin hydrolysis, epi-absorbance. inhibition, % at 5.6 µM. shares compounds with VIM-2 inhibitor;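 active = inhibition of the VIM-2 beta-lactamase enzyme above about 11% from the earlier first-round screen, limit read from the data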;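 also: 0% = VIM-2 with DMSO and 100% = buffer wells without enzyme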
* marks the source's active call; other numbers are inactive results; ? = inconclusive; nt = not tested or not shown. The list is not random: actives were taken first. Their share in the collection is about 1%.

SMILES	ERp5 inh	VIM-2 inhibitor	IMP-1 inh-1	PDI inh	PglD inh	PvdQ inh	IMP-1 inh-2	VIM-2 FRET inh	TEM-1 counter	VIM-2 inh conf
C=CCn1c(=N)c(C(=O)OCC)cc2c(=O)n3cccc(C)c3nc21	nt	13.5*	-2.7	nt	nt	nt	-3.3	-43.9	-4.5	26.2*
COc1ccc(-c2ccc(CNCc3ccccn3)o2)cc1Cl	nt	55.5*	-1.2	nt	nt	nt	-2.3	-2.3	-7.1	67.3*
CN(C)S(=O)(=O)c1ccc(C(=O)NCc2ccc3[nH]c4c(c3c2)CCCC4)cc1	1.4	13.6*	3.1	nt	1.3	-7.0	0.8	28.0*	-2.1	25.5*
CC=Cc1ccc2n(c1=O)C[C@@H]1[C@@H](CO)[C@H](C(=O)NC3CCCC3)N[C@H]21 (mixture of isomers)	9.1	nt	nt	nt	nt	nt	nt	nt	nt	nt
Nc1ccc(N2CCN(CCCCN3C(=O)C4CCCN4C3=O)CC2)cc1 (stereo unspecified)	4.1	24.5*	-2.5	-14.3	nt	5.5	-9.9	-6.3	-6.4	10.6*
COc1ccc(Cc2nc3ccc(C(=O)NCc4ncc(C)[nH]4)cc3o2)cc1OC	-8.6	38.0*	-2.1	4.0	2.6	8.6	-3.4	-12.2	-5.7	50.2*
CC1CC(C)CN(CCCNC(=O)C2CCN(c3ncnc4c3sc3cccc(F)c34)CC2)C1 (stereo unspecified)	nt	25.3*	-1.1	nt	nt	nt	0.0	3.1	-6.2	35.6*
COc1ccc2c3c([nH]c2c1)[C@@H](CO)N(S(=O)(=O)c1cn(C)cn1)CC31CCN(CC2CC2)CC1	-2.7	nt	nt	nt	nt	nt	nt	nt	nt	nt
CC(Oc1ccc2c(c1)oc(=O)c1ccccc12)C(=O)NCCN1CCOCC1 (stereo unspecified)	0.7	13.8*	2.7	-8.4	-2.9	-6.7	-2.8	-1.3	-7.1	23.4*
O=C(CN1CCOCC1)NCC[C@H]1CC[C@H](NC(=O)Nc2ccc(F)cc2)[C@@H](CO)O1	-1.5	nt	nt	nt	-1.0	nt	nt	nt	nt	nt
Cn1c2ccccc2c2nnc(SCC(=O)Nc3cccc(C(=O)O)c3)nc21	-2.9	5.3	-2.2	0.5	4.8	-7.2	nt	nt	nt	nt
CC(C)C(CCNCc1ccccn1)c1ccc(Cl)cc1 (stereo unspecified)	1.1	-5.8	-5.2	-6.6	6.0	-6.6	nt	nt	nt	nt
Cc1ccc2c(CSc3nnc(N)s3)cc(=O)oc2c1	nt	-1.8	-3.3	13.8	4.0	-6.4	nt	nt	nt	nt
COc1ccccc1C(=O)NC(=S)Nc1cccc2cc(O)ccc12	0.2	-0.2	-3.8	-1.7	-8.7	10.9	nt	nt	nt	nt
O=c1c2ccccc2oc2cc(NCCCN3CCOCC3)ccc12	4.1	16.9*	-0.4	-3.0	-3.8	-0.4	-2.5	-8.1	-11.6	21.8*
CN1CCN(c2ccc(NC(=S)NC(=O)/C=C/c3ccco3)cc2)CC1	1.4	50.4*	1.2	14.9	-6.8	7.0	-0.2	-2.5	-2.4	67.3*
O=C(NCc1ccc2[nH]c3c(c2c1)CCCC3)c1ccc(S(=O)(=O)N2CCOCC2)cc1	3.6	13.6*	1.8	nt	-5.4	15.0	0.3	28.2*	-3.0	23.4*
COc1ccccc1C(=O)Nc1ccnn1C1CCN(Cc2cnn(C)c2C)CC1	0.3	57.3*	0.0	-2.9	nt	-14.1	-3.5	0.7	-6.3	-0.5
COc1ccc2c3c(n(C)c2c1)[C@H](CO)N(Cc1ccccc1)CC31CCN(S(C)(=O)=O)CC1	0.2	nt	nt	nt	nt	nt	nt	nt	nt	nt
Cc1ccc2oc(=O)c3cc(C(=O)NCCCN4CCN(C)CC4)sc3c2c1	-0.6	13.4*	-1.9	2.8	1.3	-7.3	-2.1	-0.4	-9.2	19.8*
CN(C)c1ccc(/C=C2\C(=N)N3N=C(CC(=O)N4CCCCC4)SC3=NC2=O)cc1	-0.5	13.4*	1.2	-3.0	3.2	-9.9	-1.3	29.2*	-5.3	18.0*
Cc1cc(C(=O)Nc2cccc3c2O[C@H](CN(C)S(=O)(=O)c2ccc(F)cc2)[C@H](C)CN([C@@H](C)CO)C3=O)n(C)n1	1.4	nt	nt	nt	0.6	nt	nt	nt	nt	nt
COc1ccc(S(=O)(=O)Nc2ccc3c(c2)C(=O)N([C@H](C)CO)C[C@H](C)[C@H](CN(C)C(=O)Nc2ccccc2)OCCCC[C@@H](C)O3)cc1	nt	nt	nt	nt	-1.4	nt	nt	nt	nt	nt
O=C(Cc1ccccc1)N1CC[C@H]2[C@H](CO)Nc3ccc(C4=CCCCC4)cc3[C@H]21	-1.8	nt	nt	nt	nt	nt	nt	nt	nt	nt
CCCCn1c(-c2ccoc2C)n[nH]c1=S	nt	16.2*	-3.7	0.9	3.9	-2.4	-2.2	45.4*	-2.0	30.2*
SMILES	ERp5 inh	VIM-2 inhibitor	IMP-1 inh-1	PDI inh	PglD inh	PvdQ inh	IMP-1 inh-2	VIM-2 FRET inh	TEM-1 counter	VIM-2 inh conf
O=C(O)c1cccc(CN2C(=O)c3ccccc3C2=O)c1	2.8	-0.4	-3.0	1.9	6.4	?	nt	nt	nt	nt
C[C@@H]1CN([C@@H](C)CO)C(=O)c2cc(NC(=O)Cc3ccccc3)ccc2O[C@@H]1CN(C)Cc1ccc2c(c1)OCO2	2.8	nt	nt	nt	-1.9	nt	nt	nt	nt	nt
Cc1nn(C)cc1NC(=O)C[C@H]1CC[C@@H]2[C@@H](COc3ccc(NC(=O)NC(C)C)cc3C(=O)N2C)O1	0.0	nt	nt	nt	2.2	nt	nt	nt	nt	nt
COc1ccc(CN(C)C[C@@H]2OCCCC[C@@H](C)Oc3ccc(NC(=O)c4ccccc4)cc3C(=O)N([C@@H](C)CO)C[C@@H]2C)cc1	-0.7	nt	nt	nt	5.4	nt	nt	nt	nt	nt
C[C@H](CO)N1C[C@H](C)[C@H](CN(C)S(=O)(=O)c2cccs2)OCCCC[C@H](C)Oc2ccc(NC(=O)Nc3ccccc3)cc2C1=O	-1.0	nt	nt	nt	2.5	nt	nt	nt	nt	nt
CC(/C=N/n1c(-c2ccco2)n[nH]c1=S)=C\c1ccccc1	nt	13.3*	-3.0	8.5	0.7	9.0	-3.3	39.6*	-7.2	23.3*
OC(CON=C1c2ccccc2-c2ccccc21)CN1CCNCC1 (stereo unspecified)	10.0	30.1*	-0.6	-5.2	nt	-1.4	-3.2	-3.5	-6.5	45.2*
CCOc1cc(N2CCOCC2)c(OCC)cc1NC(=O)c1ccc(C)cc1	1.7	-2.5	-3.3	-0.6	nt	-14.1	nt	nt	nt	nt
CCN1CCN(c2cc(N3CCN(C(=O)c4ccco4)CC3)c3c4c(onc24)-c2ccccc2C3=O)CC1	nt	23.3*	0.7	-10.9	-2.9	20.1	-2.5	-13.3	-10.1	20.8*
CCC(=O)Nc1ccc2c(c1)C(=O)N(C)C[C@H](OC)[C@H](C)CN(Cc1cccnc1)[C@@H](C)CO2	-6.5	nt	nt	nt	5.1	nt	nt	nt	nt	nt
CN1CCCC1CCNc1ccc2c(=O)c3ccccc3oc2c1 (stereo unspecified)	-3.5	17.3*	-2.2	-2.3	0.3	-33.9	-2.1	-12.4	-13.7	27.5*
O=C(c1cnn2c(C(F)(F)F)cc(-c3cccs3)nc12)N1CCCC1	-6.7	3.6	-2.2	5.0	nt	-3.1	nt	nt	nt	nt
O=C(/C=C/c1cccs1)Nc1ccc([N+](=O)[O-])cc1	nt	0.0	-1.4	-2.9	nt	1.4	nt	nt	nt	nt
S=c1[nH]nc(Cn2c(-c3ccccn3)nc3ccccc32)n1-c1ccc2c(c1)OCCO2	-1.8	23.2*	-2.0	3.6	-2.5	-4.9	-2.6	48.5*	-5.0	31.4*
COc1cc(C(=O)N/N=C/c2coc3ccccc3c2=O)cc(OC)c1OC	-2.3	17.8*	4.0	-2.9	2.9	-14.8	1.7	31.4*	-4.8	18.5*
C#CCOCCOCCOCCNc1nc(N2CCN(C(=O)[C@H](CCCCN)n3cc([C@@H](N)C(C)CC)nn3)CC2)nc(N2CCN(C(=O)[C@H](CCCCN)n3cc([C@@H](N)CO)nn3)CC2)n1 (stereo partly specified)	nt	1.1	-1.0	nt	nt	nt	nt	nt	nt	nt

Source: PubChem BioAssay
